Assay results from different studies.
Each line is one published result; the experiments were not run side by side.

For `CC(C)(C)c1ccc(O)c(CN(Cc2cc(C(C)(C)C)ccc2O)C2CCC(NC(N)=O)CC2)c1` (centres unmarked), the Vd was 5.6 L (male C57BL/6 mouse, plasma; intraperitoneal, 25 mg/kg, single dose).
`COc1nc(-c2cc(C)c(N[C@@H](C)c3c(F)cc(F)cc3F)nn2)ccc1-n1cnc(C)c1` has a Vd of 1.52 L/kg (male CD-1 mouse, plasma; intravenous, 1 mg/kg, single dose).
For `COc1ccc2nccc(N3CCc4c(cc(Cn5ccnc5)cc4-c4cn(C)nc4C(F)(F)F)C3=O)c2c1`, the Vd was 1 L/kg (male CD-1 mouse, plasma; intravenous, 3 mg/kg).
The Vd of `CNCCN(C)c1cc(C#N)cc(CCc2cc(C)cc(N)n2)c1` is reported as 44 L/kg (male BALB/c mouse, brain; intravenous, 2 mg/kg).
The Vd of `CC[C@H](C)[C@@H]1NC(=O)[C@@](C)(NC(=O)[C@H](CCCNC(=N)N)NC(=O)[C@H](CC(C)C)NC(=O)[C@@H](NC(=O)[C@H](CCC(N)=O)NC(=O)[C@H](CC(C)C)NC(C)=O)[C@@H](C)O)CCCC=CCCC[C@@](C)(C(=O)N[C@@H](CC(C)C)C(=O)N[C@@H](Cc2ccc3ccccc3c2)C(N)=O)NC(=O)[C@H](CCCNC(=N)N)NC(=O)[C@H](CCC(N)=O)NC1=O` is reported as 0.0788 L/kg (male BALB/c mouse, plasma; intravenous, 10 mg/kg).
For `COc1cc(OC)c2nccc(N3CCc4c(cc(Cn5ccnc5)cc4-c4cn(C)nc4C(F)(F)F)C3=O)c2c1`, the Vd was 2 L/kg (male CD-1 mouse, plasma; intravenous, 3 mg/kg).
With `COc1cc(C2Oc3cc([C@H]4Oc5cc(O)cc(O)c5C(=O)[C@@H]4O)ccc3OC2CO)ccc1O` (some centres unmarked) the Vd was 2.51 L/kg (male CD-1 mouse, plasma; intravenous, 2 mg/kg).
`COc1nc(-c2cc(C)c(N[C@@H](C)c3cc(F)cc(F)c3)nn2)ccc1-n1cnc(C)c1` has a Vd of 2.1 L/kg (male CD-1 mouse, plasma; intravenous, 1 mg/kg, single dose).
For `Cc1ccc2cncc(N3CCc4c(cc(Cn5ccnc5)cc4-c4cn(C)nc4C(F)(F)F)C3=O)c2c1`, the Vd was 0.8 L/kg (male CD-1 mouse, plasma; intravenous, 3 mg/kg).
`CN1CCN(CC2CCN(c3nccc4[nH]c(-c5cc(F)cc(F)c5)nc34)CC2)CC1` gave a Vd of 37 L/kg (BALB/c mouse, blood; intravenous, 2 mg/kg).
For `CCNc1nc2c(c(N3CC(=O)Nc4cc(OC)ccc43)n1)CCC2`, the Vd was 4.7 L/kg (female C57BL/6 mouse, plasma; intravenous, 4 mg/kg, single dose).
